Experimental data from ChEMBL document CHEMBL1153398, “Synthesis, activity and molecular modeling of a new series of chromones as low molecular weight protein tyrosine phosphatase inhibitors” (Bioorg Med Chem, 2009).
Active and inactive are the calls of the source. The calls are words filed in the database; no cut-off is given here.

Target: T1, Tyrosine-protein phosphatase non-receptor type 1 (Homo sapiens) (UniProt P18031)
T1 sequence (whole entry): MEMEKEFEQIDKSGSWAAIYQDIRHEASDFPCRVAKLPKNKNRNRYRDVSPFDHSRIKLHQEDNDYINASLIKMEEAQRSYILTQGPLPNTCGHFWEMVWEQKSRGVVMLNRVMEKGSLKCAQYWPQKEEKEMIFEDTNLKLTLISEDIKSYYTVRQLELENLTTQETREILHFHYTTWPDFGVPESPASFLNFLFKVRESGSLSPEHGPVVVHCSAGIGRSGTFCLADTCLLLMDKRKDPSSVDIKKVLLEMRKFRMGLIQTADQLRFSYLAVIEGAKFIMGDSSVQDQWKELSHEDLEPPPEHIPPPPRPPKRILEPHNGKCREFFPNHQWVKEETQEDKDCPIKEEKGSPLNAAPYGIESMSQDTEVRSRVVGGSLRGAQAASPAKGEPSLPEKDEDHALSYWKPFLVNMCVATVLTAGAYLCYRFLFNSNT
Experiment: Inhibition of human cloned PTP1B expressed in Escherichia coli TB1 at 15 uM
In short: (§1)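 GST-fused human enzymes (LMW-PTP IF1 or IF2, or PTP-1B) expressed in E. coli TB1, affinity-purified, thrombin-cleaved (3 h, 37 °C) and gel-filtered. […] Reaction stopped with 1 M KOH; p-nitrophenol read at 400 nm. Initial rates in triplicate; IC50 fitted to Vi/V° = IC50/(IC50+[I]); single-concentration lines give % inhibition.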

inhibition | SMILES
20% | O=c1c(Cc2ccc(-c3ccccc3)cc2)c(CCc2ccc(O)cc2)oc2cc(O)ccc12
20% | O=c1c(Cc2ccc(-c3ccccc3)cc2)c(Cc2ccc(O)cc2)oc2ccc(O)cc12
0% | O=c1cc(Cc2ccc(O)cc2)oc2cc(O)ccc12
10% | O=c1c(Cc2ccc(-c3ccccc3)cc2)c(Cc2ccc(O)cc2)oc2cc(O)ccc12
4% | O=c1c(Cc2ccc(-c3ccccc3)cc2)c(-c2ccc(O)cc2)oc2cc(O)ccc12
0% | O=c1c(Cc2ccc(-c3ccccc3)cc2)c(CCCc2ccc(O)cc2)oc2cc(O)ccc12
0% | O=c1c(Cc2ccccc2)c(Cc2ccc(O)cc2)oc2cc(O)ccc12

Target: Insulin receptor (Homo sapiens) (UniProt P06213)
Sequence (P06213 28-758 limits assumed): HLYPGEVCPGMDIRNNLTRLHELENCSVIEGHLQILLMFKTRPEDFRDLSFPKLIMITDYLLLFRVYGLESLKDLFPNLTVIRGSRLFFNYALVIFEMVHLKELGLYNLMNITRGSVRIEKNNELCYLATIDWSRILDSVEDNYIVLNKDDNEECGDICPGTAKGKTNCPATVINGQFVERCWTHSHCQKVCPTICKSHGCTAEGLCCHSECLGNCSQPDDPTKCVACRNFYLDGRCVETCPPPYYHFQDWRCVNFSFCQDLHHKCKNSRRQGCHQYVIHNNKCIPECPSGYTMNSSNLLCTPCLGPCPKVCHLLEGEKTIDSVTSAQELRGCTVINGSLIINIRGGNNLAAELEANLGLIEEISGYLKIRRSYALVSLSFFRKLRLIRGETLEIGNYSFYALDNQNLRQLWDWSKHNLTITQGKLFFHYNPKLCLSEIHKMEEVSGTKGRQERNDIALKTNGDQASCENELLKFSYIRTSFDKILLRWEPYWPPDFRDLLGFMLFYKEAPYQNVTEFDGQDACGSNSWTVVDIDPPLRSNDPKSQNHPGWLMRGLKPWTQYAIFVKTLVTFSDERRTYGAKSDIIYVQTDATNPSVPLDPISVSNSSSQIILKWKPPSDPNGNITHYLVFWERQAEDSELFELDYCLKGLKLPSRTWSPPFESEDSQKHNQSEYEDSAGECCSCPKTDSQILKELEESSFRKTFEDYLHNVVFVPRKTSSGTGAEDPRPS
Sequence (P06213 763-1382 limits assumed): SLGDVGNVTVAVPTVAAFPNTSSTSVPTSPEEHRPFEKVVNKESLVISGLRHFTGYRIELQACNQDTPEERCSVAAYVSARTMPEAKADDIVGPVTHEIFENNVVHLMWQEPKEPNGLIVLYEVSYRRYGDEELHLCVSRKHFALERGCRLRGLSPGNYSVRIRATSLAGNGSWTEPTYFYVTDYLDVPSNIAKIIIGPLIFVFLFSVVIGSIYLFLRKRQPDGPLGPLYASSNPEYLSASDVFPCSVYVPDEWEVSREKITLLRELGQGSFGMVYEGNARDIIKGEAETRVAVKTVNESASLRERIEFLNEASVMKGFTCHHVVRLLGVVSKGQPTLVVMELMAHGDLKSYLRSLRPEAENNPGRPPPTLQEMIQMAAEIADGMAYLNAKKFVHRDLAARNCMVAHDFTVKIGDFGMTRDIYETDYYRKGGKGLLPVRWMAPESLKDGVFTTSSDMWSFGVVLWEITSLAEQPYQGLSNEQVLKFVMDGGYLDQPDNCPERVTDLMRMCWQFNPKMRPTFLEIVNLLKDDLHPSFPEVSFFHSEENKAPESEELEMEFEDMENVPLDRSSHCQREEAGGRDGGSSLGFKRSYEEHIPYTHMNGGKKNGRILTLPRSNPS
Experiment: Activation of human insulin receptor beta expressed in human HepG2 cells assessed as increase in Akt phosphorylation level at 10 uM after 90 mins by SDS-PAGE
Format: cell-based
In short: (§2)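 HepG2 cells grown in DMEM with 10% bovine calf serum, 37 °C, 5% CO2; subconfluent cells serum-starved 20 h. Inhibitor added to medium at 10 µM final, 90 min, 37 °C; 10 nM insulin, 0.5% DMSO and 10 µM orthovanadate as references. Lysis in SDS Laemmli buffer, SDS-PAGE, Western blot for phospho-IRβ, then stripped and reprobed for phospho-Akt, phosphotyrosine and actin. At least three separate experiments.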

Activity | SMILES
Active | O=C(O)c1ccc(-c2ccc(Cc3c(-c4ccc(O)cc4)oc4cc(O)ccc4c3=O)cc2)cc1O
Active | O=c1c(Cc2ccc(-c3ccc(O)c(O)c3)cc2)c(-c2ccc(O)cc2)oc2cc(O)ccc12

Target: T1, Tyrosine-protein phosphatase non-receptor type 1 (Homo sapiens)
Experiment: Inhibition of human cloned PTP1B expressed in Escherichia coli TB1 at 20 uM
In short: as §1

inhibition | SMILES
5% | O=C(O)c1ccc(-c2ccccc2)cc1O
20% | Oc1ccc(-c2ccccc2)cc1O
10% | O=c1cc(-c2ccc(O)cc2)oc2cc(O)c(O)cc12
50% | O=c1c(Cc2cccc(-c3ccc(O)c(O)c3)c2)c(-c2ccc(O)cc2)oc2cc(O)ccc12
50% | O=C(O)c1ccc(-c2cccc(Cc3c(-c4ccc(O)cc4)oc4cc(O)ccc4c3=O)c2)cc1O
10% | Oc1ccc(-c2ccccc2)c(O)c1

Target: T2, Tyrosine-protein phosphatase non-receptor type 1 (Homo sapiens, UniProt P18031)
T2 sequence (P18031 whole entry): T1 sequence (whole entry)
Experiment: Inhibition of human recombinant PTP1B

IC50 | SMILES
1.08 µM | O=C(c1ccc(O)cc1)c1oc2ccccc2c1-c1ccc(-c2ccc(O)cc2)cc1

Target: Insulin receptor (Homo sapiens) (UniProt P06213)
Experiment: Activation of human insulin receptor beta expressed in human HepG2 cells assessed as increase in tyrosine phosphorylation level at 10 uM after 90 mins by SDS-PAGE
Format: cell-based
In short: as §2

Activity | SMILES
Active | O=C(O)c1ccc(-c2ccc(Cc3c(-c4ccc(O)cc4)oc4cc(O)ccc4c3=O)cc2)cc1O
Active | O=c1c(Cc2ccc(-c3ccccc3)cc2)c(-c2ccc(O)cc2)oc2cc(O)c(O)cc12
Active | O=c1c(Cc2ccc(-c3ccc(O)c(O)c3)cc2)c(-c2ccc(O)cc2)oc2cc(O)ccc12

Target: T3, Low molecular weight phosphotyrosine protein phosphatase (Homo sapiens, UniProt P24666)
T3 sequence (P24666 whole entry): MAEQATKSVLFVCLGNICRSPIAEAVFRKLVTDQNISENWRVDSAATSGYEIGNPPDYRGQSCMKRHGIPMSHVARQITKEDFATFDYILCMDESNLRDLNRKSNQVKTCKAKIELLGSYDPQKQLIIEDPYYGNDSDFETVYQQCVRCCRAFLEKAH
Experiment: Inhibition of human cloned LMW-PTP isoform 1 expressed in Escherichia coli TB1

IC50 | SMILES
6.5 µM | O=c1c(Cc2ccc(-c3ccccc3)cc2)c(CCc2ccc(O)cc2)oc2cc(O)ccc12
1.3 µM | O=C(O)c1ccc(-c2ccc(Cc3c(-c4ccc(O)cc4)oc4cc(O)ccc4c3=O)cc2)cc1O
8.6 µM | O=c1c(Cc2ccc(-c3ccccc3)cc2)c(Cc2ccc(O)cc2)oc2ccc(O)cc12
0.7 µM | O=C(O)c1ccc(-c2ccc(Cc3c(-c4ccc(O)cc4)oc4ccccc4c3=O)cc2)cc1O
5.3 µM | O=c1c(Cc2ccc(-c3ccccc3)cc2)c(Cc2ccc(O)cc2)oc2cc(O)ccc12
5.7 µM | O=c1c(Cc2ccc(-c3ccccc3)cc2)c(-c2ccc(O)cc2)oc2cc(O)ccc12
1.1 µM | O=c1c(Cc2ccc(-c3ccccc3)cc2)c(-c2ccc(O)cc2)oc2cc(O)c(O)cc12
11.4 µM | O=C(O)c1cccc(-c2ccc(Cc3c(-c4ccc(O)cc4)oc4cc(O)ccc4c3=O)cc2)c1
14.3 µM | O=c1c(Cc2ccc(-c3ccc(O)c(O)c3)cc2)c(-c2ccc(O)cc2)oc2ccccc12
7.4 µM | O=c1c(Cc2ccc(-c3ccc(O)c(O)c3)cc2)c(-c2ccc(O)cc2)oc2cc(O)ccc12

Target: T3, Low molecular weight phosphotyrosine protein phosphatase
Experiment: Inhibition of human cloned LMW-PTP isoform 2 expressed in Escherichia coli TB1 by mixed type inhibition assay

Ki | SMILES
7.8 µM | O=c1c(Cc2ccc(-c3ccccc3)cc2)c(-c2ccc(O)cc2)oc2cc(O)ccc12
2.68 µM | O=c1c(Cc2ccc(-c3ccc(O)c(O)c3)cc2)c(-c2ccc(O)cc2)oc2cc(O)ccc12

Target: T3, Low molecular weight phosphotyrosine protein phosphatase
Experiment: Inhibition of human cloned LMW-PTP isoform 1 expressed in Escherichia coli TB1 by competitive inhibition assay

Ki | SMILES
0.27 µM | O=c1c(Cc2ccc(-c3ccccc3)cc2)c(-c2ccc(O)cc2)oc2cc(O)c(O)cc12

Target: T4, Low molecular weight phosphotyrosine protein phosphatase (Homo sapiens) (UniProt P24666)
T4 sequence (whole entry): T3 sequence (P24666 whole entry)
Experiment: Inhibition of human cloned LMW-PTP isoform 1 expressed in Escherichia coli TB1 at 15 uM
In short: as §1

inhibition | SMILES
10% | O=c1cc(Cc2ccc(O)cc2)oc2cc(O)ccc12
10% | O=c1c(Cc2ccc(-c3ccccc3)cc2)c(CCCc2ccc(O)cc2)oc2cc(O)ccc12
10% | O=c1c(Cc2ccccc2)c(Cc2ccc(O)cc2)oc2cc(O)ccc12

Target: T3, Low molecular weight phosphotyrosine protein phosphatase
Experiment: Inhibition of human cloned LMW-PTP isoform 2 expressed in Escherichia coli TB1 by competitive inhibition assay

Ki | SMILES
0.34 µM | O=c1c(Cc2ccc(-c3ccccc3)cc2)c(-c2ccc(O)cc2)oc2cc(O)c(O)cc12

Target: T3, Low molecular weight phosphotyrosine protein phosphatase
Experiment: Inhibition of human cloned LMW-PTP isoform 2 expressed in Escherichia coli TB1

IC50 | SMILES
17.3 µM | O=c1c(Cc2ccc(-c3ccccc3)cc2)c(CCc2ccc(O)cc2)oc2cc(O)ccc12
2.2 µM | O=C(O)c1ccc(-c2ccc(Cc3c(-c4ccc(O)cc4)oc4cc(O)ccc4c3=O)cc2)cc1O
17.2 µM | O=c1c(Cc2ccc(-c3ccccc3)cc2)c(Cc2ccc(O)cc2)oc2ccc(O)cc12
5.7 µM | O=C(O)c1ccc(-c2ccc(Cc3c(-c4ccc(O)cc4)oc4ccccc4c3=O)cc2)cc1O
17.5 µM | O=c1c(Cc2ccc(-c3ccccc3)cc2)c(Cc2ccc(O)cc2)oc2cc(O)ccc12
13.9 µM | O=c1c(Cc2ccc(-c3ccccc3)cc2)c(-c2ccc(O)cc2)oc2cc(O)ccc12
3 µM | O=c1c(Cc2ccc(-c3ccccc3)cc2)c(-c2ccc(O)cc2)oc2cc(O)c(O)cc12
26.8 µM | O=C(O)c1cccc(-c2ccc(Cc3c(-c4ccc(O)cc4)oc4cc(O)ccc4c3=O)cc2)c1
12.6 µM | O=c1c(Cc2ccc(-c3ccc(O)c(O)c3)cc2)c(-c2ccc(O)cc2)oc2ccccc12
12.4 µM | O=c1c(Cc2ccc(-c3ccc(O)c(O)c3)cc2)c(-c2ccc(O)cc2)oc2cc(O)ccc12

Target: T4, Low molecular weight phosphotyrosine protein phosphatase (Homo sapiens)
Experiment: Inhibition of human cloned LMW-PTP isoform 1 expressed in Escherichia coli TB1 at 20 uM
In short: as §1

inhibition | SMILES
0% | O=C(O)c1ccc(-c2ccccc2)cc1O
0% | Oc1ccc(-c2ccccc2)cc1O
25% | O=c1cc(-c2ccc(O)cc2)oc2cc(O)c(O)cc12
60% | O=c1c(Cc2cccc(-c3ccc(O)c(O)c3)c2)c(-c2ccc(O)cc2)oc2cc(O)ccc12
5% | O=C(O)c1ccc(-c2cccc(Cc3c(-c4ccc(O)cc4)oc4cc(O)ccc4c3=O)c2)cc1O
0% | Oc1ccc(-c2ccccc2)c(O)c1

Target: T2, Tyrosine-protein phosphatase non-receptor type 1
Experiment: Inhibition of human cloned PTP1B expressed in Escherichia coli TB1 by mixed type inhibition assay

Ki | SMILES
29.1 µM | O=c1c(Cc2ccc(-c3ccccc3)cc2)c(-c2ccc(O)cc2)oc2cc(O)ccc12

Target: T3, Low molecular weight phosphotyrosine protein phosphatase
Experiment: Inhibition of human cloned LMW-PTP isoform 1 expressed in Escherichia coli TB1 by mixed type inhibition assay

Ki | SMILES
2.5 µM | O=c1c(Cc2ccc(-c3ccccc3)cc2)c(-c2ccc(O)cc2)oc2cc(O)ccc12
2.23 µM | O=c1c(Cc2ccc(-c3ccc(O)c(O)c3)cc2)c(-c2ccc(O)cc2)oc2cc(O)ccc12

Target: T4, Low molecular weight phosphotyrosine protein phosphatase (Homo sapiens)
Experiment: Inhibition of human cloned LMW-PTP isoform 2 expressed in Escherichia coli TB1 at 15 uM
In short: as §1

inhibition | SMILES
10% | O=c1cc(Cc2ccc(O)cc2)oc2cc(O)ccc12
10% | O=c1c(Cc2ccc(-c3ccccc3)cc2)c(CCCc2ccc(O)cc2)oc2cc(O)ccc12
10% | O=c1c(Cc2ccccc2)c(Cc2ccc(O)cc2)oc2cc(O)ccc12

Target: T4, Low molecular weight phosphotyrosine protein phosphatase (Homo sapiens)
Experiment: Inhibition of human cloned LMW-PTP isoform 2 expressed in Escherichia coli TB1 at 20 uM
In short: as §1

inhibition | SMILES
0% | O=C(O)c1ccc(-c2ccccc2)cc1O
0% | Oc1ccc(-c2ccccc2)cc1O
10% | O=c1cc(-c2ccc(O)cc2)oc2cc(O)c(O)cc12
25% | O=c1c(Cc2cccc(-c3ccc(O)c(O)c3)c2)c(-c2ccc(O)cc2)oc2cc(O)ccc12
10% | O=C(O)c1ccc(-c2cccc(Cc3c(-c4ccc(O)cc4)oc4cc(O)ccc4c3=O)c2)cc1O
0% | Oc1ccc(-c2ccccc2)c(O)c1

Target: Insulin receptor (Homo sapiens) (UniProt P06213)
Experiment: Activation of human insulin receptor beta expressed in human HepG2 cells assessed as stimulation of receptor phosphorylation at 10 uM after 90 mins by SDS-PAGE
Format: cell-based
In short: as §2

Activity | SMILES
Active | O=C(O)c1ccc(-c2ccc(Cc3c(-c4ccc(O)cc4)oc4cc(O)ccc4c3=O)cc2)cc1O
Active | O=c1c(Cc2ccc(-c3ccccc3)cc2)c(-c2ccc(O)cc2)oc2cc(O)c(O)cc12
Active | O=c1c(Cc2ccc(-c3ccc(O)c(O)c3)cc2)c(-c2ccc(O)cc2)oc2cc(O)ccc12

Target: T2, Tyrosine-protein phosphatase non-receptor type 1
Experiment: Inhibition of human cloned PTP1B expressed in Escherichia coli TB1
In short: as §1

IC50 | SMILES
1 µM | O=C(O)c1ccc(-c2ccc(Cc3c(-c4ccc(O)cc4)oc4cc(O)ccc4c3=O)cc2)cc1O
17 µM | O=c1c(Cc2ccc(-c3ccc(O)cc3)cc2)c(-c2ccc(O)cc2)oc2cc(O)ccc12
0.9 µM | O=C(O)c1ccc(-c2ccc(Cc3c(-c4ccc(O)cc4)oc4ccccc4c3=O)cc2)cc1O
2 µM | O=c1c(Cc2ccc(-c3ccccc3)cc2)c(-c2ccc(O)cc2)oc2cc(O)c(O)cc12
6.2 µM | O=C(O)c1cccc(-c2ccc(Cc3c(-c4ccc(O)cc4)oc4cc(O)ccc4c3=O)cc2)c1
5 µM | O=c1c(Cc2ccc(-c3ccc(O)c(O)c3)cc2)c(-c2ccc(O)cc2)oc2ccccc12
7.7 µM | O=c1c(Cc2ccc(-c3ccc(O)c(O)c3)cc2)c(-c2ccc(O)cc2)oc2cc(O)ccc12
